Bioassay records (PubChem BioAssay)
Sampled rows, rich in hits. Any-hit rate of the full collection: about 1.5%.
DNA FID counter: counter-screen for HCV NS3 helicase inhibitors: DNA intercalator displacement; DNA fluorescent intercalator displacement, fluorescence; inhibition, % at 7.9 µM; 0.17% of 290,000 active; in the data active = inhibition above about 37%;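 note: 0% = vehicle and 100% = reference compound; higher means more ethidium bromide displaced from hairpin DNA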
HCV core dimer: blocks dimerization of HCV core protein. AID 1899. TR-FRET GST/Flag-core106 dimerization, 1536-well. inhibition, % at 5 µM. 0.33% of 300,000 active;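 active = inhibition above the mean of all tested compounds plus 3 SD, set per screening campaign, cut at about 45% in these data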
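Assay system: GST-tagged and Flag-tagged HCV core protein residues 1-106 / Times: compound-protein-antibody incubation 4 h at 22.5 °C / Signal: time-resolved FRET, ex 340 nm, em 617 and 671 nm / Evaluation: % inhibition based on acceptor/donor emission ratio / Benchmarks: wells lacking GST-core106 and wells with excess unlabelled core106 / Repeats: singlicate, one well per compound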
MEX-5 binding: C. elegans MEX-5 TCR-2 RNA binding activity. AID 1832. MEX-5/FITC-TCR2 RNA binding, fluorescence polarization; hits give low values. activity score (negative = inhibition of binding), % at 10 µM. Q9XUB2. 0.38% of 300,000 active;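 active = inhibition past about -25% in most replicates, and total fluorescence under double the plate's negative control median, limit read from the data; inconclusive = replicates evenly split on the limit, or fluorescence at least double controls; inactive = too little inhibition in most replicates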;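 note: 0% = DMSO and -100% = 5 µM competing unlabeled TCR2 RNA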
NRP1-CendR mod: NRP-1/CendR interaction modulation. O14786. FAM-RPARPAR peptide binding to NRP-1, fluorescence polarization. inhibition, % at 25 µM. 0.85% of 360,000 active. AID 602438;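 active = inhibition or corrected inhibition above about 18%, plus a signal ratio from 0.5 to 1.5, limit read from the data, passing the limit was not always enough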
An asterisk follows results filed as active; ? = inconclusive; / = no result given.

SMILES	DNA FID counter	HCV core dimer	MEX-5 binding	NRP1-CendR mod
CN(N=Nc1ccc([N+](=O)[O-])cc1)c1ccccc1	-11	8	-58*	136
O=C(Nc1ccc2c(c1)CCC2)c1ccc(F)c(S(=O)(=O)N2CCOCC2)c1	-7	1	-1	25*
COc1cccc(C(=Cc2ccc([N+](=O)[O-])cc2)C(=O)O)c1	/	/	/	-4
CCc1ccc(OC(=O)CN2C(=O)c3ccccc3C2=O)cc1	-12	3	0	26*
Nc1cc(S(=O)(=O)O)cc([N+](=O)[O-])c1O	2	-9	?	28*
Cc1ccccc1CC(=O)Nc1ccc2c(c1)c(=O)n(C)n2-c1ccccc1F	/	/	/	-2
COc1ccc(-n2c(CNC(=O)c3cccs3)n[nH]c2=S)cc1	-3	-3	0	31*
CCOc1cc(/C=N/NC(=O)c2cc(C)n(-c3ccc(F)cc3)c2C)ccc1O	-26	13	1	17
Cc1ccc(N2C(=O)c3cccc4c(N5CCN(C)CC5)ccc(c34)C2=O)c2cccnc12	-1	5	-58*	/
Cc1ccc(S(=O)(=O)N(CCC(=O)NCC(c2ccccc2)N(C)C)c2ccccc2)cc1 (stereo unspecified)	/	/	/	2
COC(=O)c1cc(OC)c(OC)cc1NC(=O)CCN1C(=O)C2CCCCC2C1=O (stereo unspecified)	/	/	/	-2
Cc1cc(C)c2c(=N)c3ccccc3n(CCCCCCCCn3c4ccccc4c(=N)c4c(C)cc(C)nc43)c2n1	/	/	/	5
COc1cc(-c2nccc3cc4c(cc23)OCO4)cc(OC)c1OC	/	/	/	-5
CCOC(=O)C1=C(C)N(c2ccccc2)C(=O)/C1=C\c1cccs1	-6	3	-1	-5
CNC(=S)NN(c1ccccc1)c1ccccc1	-1	-3	2	44*
COC(=O)C1=C(C(=O)OC)[C@@H]2N(C)c3ccc(OC)cc3[C@@]23C[C@@H](C(=O)OC)N(C(=O)CC(C)C)C3=N1	/	7	2	26*
O=C(c1ccc(Cl)cc1)c1cnc(-c2ccccc2)s1	-2	/	/	-4
COCc1c(C(=O)N2CCN(Cc3ccc4c(c3)OCO4)CC2)oc2ccccc12	/	/	/	26*
C#CCOCCOCCOCCNc1nc(N2CCN(C(=O)[C@H](CCCCN)n3cc([C@@H](N)C(C)CC)nn3)CC2)nc(N2CCN(C(=O)[C@H](Cc3ccc(O)cc3)n3cc([C@@H](N)CC(C)C)nn3)CC2)n1 (stereo partly specified)	49*	-18	0	1
Cc1cc2nc(-c3nnnn3C3CCCCC3)c(=O)[nH]c2cc1C	/	/	/	-1
COc1ccc(-n2cnc3cc(NS(=O)(=O)c4ccccc4)ccc32)cc1	-18	1	0	10
CC(=O)NC(=S)Nc1ccc(NC(=S)NC(=O)/C=C/c2ccco2)cc1	-6	18	0	-7
CN(C)c1ncc(C2=C(Cl)C(=O)C(N3CCCC3)=C(Cl)C2=O)s1	-8	84*	-17	15
Cc1ccc(-c2nc(C=Nc3ccc(O)cc3)c(O)o2)cc1	6	/	-37*	-39
CCN(CC)C(=O)c1cccc(-c2csc(C(NC(C)=O)c3cccc(OC)c3)n2)c1 (stereo unspecified)	/	/	/	22*
SMILES	DNA FID counter	HCV core dimer	MEX-5 binding	NRP1-CendR mod
O=C(C[C@H]1C=C[C@@H](NC(=O)Cc2cccnc2)[C@@H](CO)O1)NCc1ccc2c(c1)OCO2	/	/	/	0
O=C(Nc1ccc2nsnc2c1)N1CCCCC1	0	-3	0	8
CCOc1ccc(-c2cc(C(=O)Nc3ccc4c(c3)OCCO4)c3ccccc3n2)cc1	1	21	0	56*
C=CCN=c1scc(-c2ccco2)n1/N=C/c1ccc(O)c(O)c1O	-19	6	-28*	-45
Cc1cccc(NC(=O)C(C)Sc2ncnc3sccc23)c1 (stereo unspecified)	/	/	/	-15
S=C(SSC(=S)N1CCOCC1)N1CCOCC1	/	/	/	-6
CCN(CC)CCCN1C=C2C(=O)C(C)(OC(=O)C3CCCC3)C(=O)C(c3ccccc3)=C2C=C1CCCC(=O)OC (stereo unspecified)	/	7	-10	36*
CCOC(=O)c1c(NC(=O)C2COc3ccccc3O2)sc2c1CC(C)(C)NC2(C)C (stereo unspecified)	43*	-6	0	4
CC(C)(C)c1ccc(CC(=O)N2CCC2(C)C(=O)NS(=O)(=O)c2ccc3c(c2)CCO3)cc1 (stereo unspecified)	/	/	/	-2
CC(O)(c1cccnc1)c1nc(-c2ccc(S(C)(=O)=O)cc2)cs1 (stereo unspecified)	/	/	/	-9
COc1ccc(NC(=O)CN(C)C(=O)c2cc(-c3ccco3)nc3ccccc23)cc1	/	61*	2	-8
O=S(=O)(NCc1ccccc1)c1ccc(S(=O)(=O)N(Cc2ccccn2)Cc2ccco2)cc1	-10	5	-3	38*
Cc1ccc(OCCN2C(=O)C(=O)c3cc(C)ccc32)cc1	5	8	-2	4
CCc1nnc(NC(=O)c2ccc3c(=O)n4c(nc3c2)CCC4)s1	/	/	/	-5
COc1cccc(CN2CCC2(C)C(=O)Nc2cnc3ccccc3c2)c1F (stereo unspecified)	/	/	/	-8
Cc1cc(C)c2nc(C)cc(N/N=C/c3ccc(O)cc3)c2c1	48*	-16	0	7
O=C(O)c1nn(-c2ccc(Cl)cc2)ccc1=O	14	-1	0	19*
Cc1c(NC(=O)COC(=O)c2cc(-c3ccc(-c4ccccc4)cc3)nc3ccccc23)c(=O)n(-c2ccccc2)n1C	-3	49*	-3	-21
CC(C)NC(=O)C1(C)CSCC(=O)N1Cc1cccs1 (stereo unspecified)	/	/	/	-15
O=C(O)c1[nH]c2ccc([N+](=O)[O-])cc2c1-c1ccccc1	-9	-1	-11	6
Cc1cc(C(=O)N/N=C2\CC(=O)c3ccccc32)c(C)n1-c1ccc(F)cc1	-21	71*	0	5
NC(=O)c1cccc(-c2ccnc3c2CC(C(=O)Nc2cccc(C(F)(F)F)c2)O3)c1 (stereo unspecified)	/	/	/	-5
CN1C(=S)SC(N(O)C(=O)Nc2ccccc2)C1(C)C (stereo unspecified)	-7	2	-2	-11
COc1cc(/C=C2\C(=O)NN(c3ccccc3)C2=O)cc([N+](=O)[O-])c1O	-16	-6	-30*	3
CC1CC(=O)c2c(cc3c(-c4c(O)cc(O)c5c(O)c6c(cc45)OC(C)CC6=O)c(O)cc(O)c3c2O)O1 (stereo unspecified)	28	-20	-35*	-7
c1cc(CNc2ccc3c(c2)OCO3)ccn1	-4	-7	-13	30*
